# Results gathered from unrelated publications.
# Protocols differ between the studies behind these lines.
# Target: NUAK family SNF1-like kinase 2 (NUAK2, Homo sapiens, UniProt Q9H093)
# Residues used in one study (Q9H093 1-628): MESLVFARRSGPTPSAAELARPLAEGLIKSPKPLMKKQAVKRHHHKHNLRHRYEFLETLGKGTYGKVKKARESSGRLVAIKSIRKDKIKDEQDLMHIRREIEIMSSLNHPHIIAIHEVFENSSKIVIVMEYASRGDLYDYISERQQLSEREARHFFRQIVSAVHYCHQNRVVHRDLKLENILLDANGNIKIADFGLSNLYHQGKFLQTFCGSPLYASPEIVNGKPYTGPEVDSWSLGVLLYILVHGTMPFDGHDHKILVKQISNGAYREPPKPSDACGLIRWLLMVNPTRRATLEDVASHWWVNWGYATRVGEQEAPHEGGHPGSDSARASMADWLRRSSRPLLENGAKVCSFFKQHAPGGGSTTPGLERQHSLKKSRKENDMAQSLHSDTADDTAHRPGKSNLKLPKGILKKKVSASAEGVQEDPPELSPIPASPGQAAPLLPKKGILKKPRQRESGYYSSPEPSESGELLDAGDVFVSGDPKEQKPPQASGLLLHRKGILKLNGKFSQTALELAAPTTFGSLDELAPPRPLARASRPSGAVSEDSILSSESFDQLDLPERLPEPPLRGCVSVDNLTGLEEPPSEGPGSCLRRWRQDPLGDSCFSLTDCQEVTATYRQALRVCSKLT
SMILES,effect on,mode,method,tested at,quantity,result
Nc1ncnc2occ(-c3ccc(NC(=O)Nc4cc(C(F)(F)F)ccc4F)cc3)c12,cell-free assay,inhibitor,,20 µM,remaining signal,30%
CC(C)(C)c1nc2c(s1)c1nc(N)ncc1c1ccc(NS(=O)(=O)c3c(F)cccc3F)c(F)c12,enzyme activity,inhibitor,radiometric,1 µM,remaining activity,81%
O=C(O)c1cc(-c2ccc(C3CCNCC3)cc2)c2ccc(-c3ccc(C(F)(F)F)cc3)cc2c1,cell-free assay,,competition with immobilised ligand,1 µM,remaining binding,100%
O=C1Nc2ccc(Cl)cc2C1=Cc1cc(Cl)c(O)c(Cl)c1,cell-free assay,,,0.5 µM,remaining signal,78.7%
COc1cc(-c2cn(C3CCc4c(F)cccc4N(CC(F)(F)F)C3=O)nn2)ccc1-n1cnc(C)c1 (centres unmarked),cell-free assay,,competition with immobilised ligand,1 µM,remaining binding,100%
CC(C)(O)[C@H]1CC[C@H](Nc2ccc3ncc(-c4cccc(C(F)(F)F)c4)n3n2)CC1,enzyme activity,inhibitor,,1 µM,remaining activity,84.9%
O=C(Nc1cnn(-c2csc(C(=O)NC3COC3)c2)c1)Nc1c(F)cccc1Cl,enzyme activity,inhibitor,,5 µM,remaining activity,97.8%
COc1cc(Cl)c(C(=O)N[C@@H](CN[C@H]2CC[C@@H](N)CC2)Cc2ccc(C#N)cc2)cc1-c1ccc(CN[C@H](C)c2ccc(C)cc2)o1,enzyme activity,inhibitor,,1 µM,remaining activity,93%
CC(C)(C)c1nc(-c2cccc(NS(=O)(=O)c3c(F)cccc3F)c2F)c(-c2ccnc(N)n2)s1,enzyme activity,inhibitor,radiometric,1 µM,remaining activity,90%
CC/C(=N\NC(=O)NCc1cccc(O)c1)c1ccc(O)c(C)c1O,enzyme activity,inhibitor,,0.1 µM,inhibition,12.5%
COc1ccc2c(O[C@@H]3C[C@H]4C(=O)N[C@]5(C(=O)O)CC5/C=C\CCCCC[C@H](NC(=O)OC5CCCC5)C(=O)N4C3)cc(-c3csc(NC(=O)C(C)C)n3)nc2c1C (some centres unmarked),cell-free assay,,competition with immobilised ligand,1 µM,remaining binding,91%
O=C(Nc1cnn(-c2csc(C(=O)NC3COC3)c2)c1)Nc1ccccc1Cl,enzyme activity,inhibitor,,5 µM,remaining activity,99.8%
CN(c1ccnc(CNc2nc(Nc3ccc4c(c3)CC(=O)N4)ncc2C(F)(F)F)n1)S(C)(=O)=O,cell-free assay,,competition with immobilised ligand,1 µM,remaining binding,7.6%
N#CCCc1ccc2c(c1)-c1[nH]c3ccc([N+](=O)[O-])cc3c1CC(=O)N2,cell-free assay,,,0.5 µM,remaining signal,67.6%
Cc1ccc(C(=O)Nc2ccc(CN3CCN(C)CC3)c(C(F)(F)F)c2)cc1C#Cc1cnc2cccnn12,enzyme activity,inhibitor,,23.5 nM,remaining activity,84%
CN1CC(Oc2cnc(C#N)cc2-c2ccn3nc(NC(=O)C4CC4)cc3c2)C1,enzyme activity,inhibitor,,1 µM,inhibition,-8%
C#Cc1cccc(Nc2ncnc3cc(OCCOC)c(OCCOC)cc23)c1,cell-free assay,,,0.5 µM,remaining signal,95.3%
